Assays:
Type in all cases: toxicity, cell-based
[1] = system: U2OS; assay: Incucyte cell viability with U2OS; conditions: human, 10 µM, compound concentration 10 uM; note: filed as whole numbers so only -1 and 0 and 1 occur
[2] = system: Fibroblast; assay: Multiplex assay against human fibroblast
Method in brief: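 Tubulin, mitochondrial-mass and membrane-permeability phenotypes are per cents of healthy-nucleus cells. Cells were gated by CellPathfinder machine learning into Hoechst high-intensity objects or normal cells, normal cells into healthy, pyknosed or fragmented nuclei, and pyknosed cells into mitotic or apoptotic. Before that, live cells stained at seeding with Hoechst33342, BioTracker Green Microtubule Cytoskeleton Dye, MitoTracker Red and Annexin V Alexa Fluor 680 were imaged on a CQ1 microscope at 37°C and 5% CO2 after compound addition.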

[3] = system: Fibroblast; assay: Incucyte cell viability with human fibroblast; conditions: 10 µM, compound concentration 10 uM; note: filed as whole numbers so only -1 and 0 and 1 occur
[4] = 0 h, replicate number 1, timepoint 0 hours
[5] = 12 h, replicate number 1, timepoint 12 hours
[6] = 18 h, replicate number 1, timepoint 18 hours
[7] = 24 h, replicate number 1, timepoint 24 hours
[8] = 12 h, 1 µM, compound concentration 1 uM, replicate 1
[9] = 12 h, 1 µM, compound concentration 1 uM, replicate 2
[10] = 12 h, 10 µM, compound concentration 10 uM, replicate 1
[11] = 12 h, 10 µM, compound concentration 10 uM, replicate 2
[12] = 24 h, 1 µM, compound concentration 1 uM, replicate 1
[13] = 24 h, 1 µM, compound concentration 1 uM, replicate 2
[14] = 24 h, 10 µM, compound concentration 10 uM, replicate 1
[15] = 24 h, 10 µM, compound concentration 10 uM, replicate 2
[16] = 48 h, 1 µM, compound concentration 1 uM, replicate 1
[17] = 48 h, 1 µM, compound concentration 1 uM, replicate 2
[18] = 48 h, 10 µM, compound concentration 10 uM, replicate 1
[19] = 48 h, 10 µM, compound concentration 10 uM, replicate 2

CCCn1c(=O)c2[nH]c(C34CC5CC(CC3C5)C4)nc2n(CCC)c1=O [ROLOFYLLINE]
Growth Rate [1, 4]: 1 | Growth Rate ([1]; 0 h, replicate number 2, timepoint 0 hours): 0 | Growth Rate ([1]; 6 h, replicate number 2, timepoint 6 hours): 1 | Growth Rate [1, 5]: 1 | Growth Rate [1, 6]: 1 | Growth Rate [1, 7]: 1 | Population Apoptotic (%) [2, 8]: 67% | Population Fragmented Nuclei (%) [2, 8]: 13% | Population Healthy Nuclei (%) [2, 8]: 55% | Population Hoechst High Intensity Objects (%) [2, 8]: 9% | Population Membrane Permeable-Phenotype (%) [2, 8]: 24% | Population Mitochondria Different-Phenotype (%) [2, 8]: 10% | Population Mitotic Cells (%) [2, 8]: 32% | Population Normal (%) [2, 8]: 90% | Population Pyknosed Nuclei (%) [2, 8]: 31% | Population Tubulin-Different-Phenotype (%) [2, 8]: 63% | Total Cell Count [2, 8]: 98 | Population Apoptotic (%) [2, 9]: 71% | Population Fragmented Nuclei (%) [2, 9]: 4% | Population Healthy Nuclei (%) [2, 9]: 88% | Population Hoechst High Intensity Objects (%) [2, 9]: 3% | Population Membrane Permeable-Phenotype (%) [2, 9]: 12% | Population Mitochondria Different-Phenotype (%) [2, 9]: 15% | Population Mitotic Cells (%) [2, 9]: 28% | Population Normal (%) [2, 9]: 96% | Population Pyknosed Nuclei (%) [2, 9]: 7% | Population Tubulin-Different-Phenotype (%) [2, 9]: 20% | Total Cell Count [2, 9]: 81 | Population Apoptotic (%) [2, 10]: 46% | Population Fragmented Nuclei (%) [2, 10]: 13% | Population Healthy Nuclei (%) [2, 10]: 42% | Population Hoechst High Intensity Objects (%) [2, 10]: 13% | Population Membrane Permeable-Phenotype (%) [2, 10]: 23% | Population Mitochondria Different-Phenotype (%) [2, 10]: 37% | Population Mitotic Cells (%) [2, 10]: 53% | Population Normal (%) [2, 10]: 86% | Population Pyknosed Nuclei (%) [2, 10]: 43% | Population Tubulin-Different-Phenotype (%) [2, 10]: 88% | Total Cell Count [2, 10]: 137 | Population Apoptotic (%) [2, 11]: 55% | Population Healthy Nuclei (%) [2, 11]: 74% | Population Hoechst High Intensity Objects (%) [2, 11]: 3% | Population Membrane Permeable-Phenotype (%) [2, 11]: 46% | Population Mitochondria Different-Phenotype (%) [2, 11]: 73% | Population Mitotic Cells (%) [2, 11]: 44% | Population Normal (%) [2, 11]: 96% | Population Pyknosed Nuclei (%) [2, 11]: 12% | Population Tubulin-Different-Phenotype (%) [2, 11]: 100% | Total Cell Count [2, 11]: 99 | Population Apoptotic (%) [2, 12]: 31% | Population Fragmented Nuclei (%) [2, 12]: 20% | Population Healthy Nuclei (%) [2, 12]: 56% | Population Hoechst High Intensity Objects (%) [2, 12]: 13% | Population Membrane Permeable-Phenotype (%) [2, 12]: 39% | Population Mitochondria Different-Phenotype (%) [2, 12]: 9% | Population Mitotic Cells (%) [2, 12]: 68% | Population Normal (%) [2, 12]: 86% | Population Pyknosed Nuclei (%) [2, 12]: 23% | Population Tubulin-Different-Phenotype (%) [2, 12]: 73% | Total Cell Count [2, 12]: 109 | Population Apoptotic (%) [2, 13]: 40% | Population Fragmented Nuclei (%) [2, 13]: 7% | Population Healthy Nuclei (%) [2, 13]: 88% | Population Hoechst High Intensity Objects (%) [2, 13]: 5% | Population Membrane Permeable-Phenotype (%) [2, 13]: 6% | Population Mitochondria Different-Phenotype (%) [2, 13]: 11% | Population Mitotic Cells (%) [2, 13]: 60% | Population Normal (%) [2, 13]: 94% | Population Pyknosed Nuclei (%) [2, 13]: 4% | Population Tubulin-Different-Phenotype (%) [2, 13]: 15% | Total Cell Count [2, 13]: 83 | Population Apoptotic (%) [2, 14]: 36% | Population Fragmented Nuclei (%) [2, 14]: 17% | Population Healthy Nuclei (%) [2, 14]: 43% | Population Hoechst High Intensity Objects (%) [2, 14]: 13% | Population Membrane Permeable-Phenotype (%) [2, 14]: 31% | Population Mitochondria Different-Phenotype (%) [2, 14]: 39% | Population Mitotic Cells (%) [2, 14]: 63% | Population Normal (%) [2, 14]: 86% | Population Pyknosed Nuclei (%) [2, 14]: 39% | Population Tubulin-Different-Phenotype (%) [2, 14]: 87% | Total Cell Count [2, 14]: 128 | Population Apoptotic (%) [2, 15]: 56% | Population Fragmented Nuclei (%) [2, 15]: 9% | Population Healthy Nuclei (%) [2, 15]: 58% | Population Hoechst High Intensity Objects (%) [2, 15]: 5% | Population Membrane Permeable-Phenotype (%) [2, 15]: 41% | Population Mitochondria Different-Phenotype (%) [2, 15]: 81% | Population Mitotic Cells (%) [2, 15]: 43% | Population Normal (%) [2, 15]: 94% | Population Pyknosed Nuclei (%) [2, 15]: 31% | Population Tubulin-Different-Phenotype (%) [2, 15]: 100% | Total Cell Count [2, 15]: 120 | Population Apoptotic (%) [2, 16]: 31% | Population Fragmented Nuclei (%) [2, 16]: 28% | Population Healthy Nuclei (%) [2, 16]: 55% | Population Hoechst High Intensity Objects (%) [2, 16]: 14% | Population Membrane Permeable-Phenotype (%) [2, 16]: 23% | Population Mitochondria Different-Phenotype (%) [2, 16]: 3% | Population Mitotic Cells (%) [2, 16]: 68% | Population Normal (%) [2, 16]: 85% | Population Pyknosed Nuclei (%) [2, 16]: 15% | Population Tubulin-Different-Phenotype (%) [2, 16]: 58% | Total Cell Count [2, 16]: 118 | Population Apoptotic (%) [2, 17]: 0% | Population Fragmented Nuclei (%) [2, 17]: 25% | Population Healthy Nuclei (%) [2, 17]: 73% | Population Hoechst High Intensity Objects (%) [2, 17]: 13% | Population Membrane Permeable-Phenotype (%) [2, 17]: 34% | Population Mitochondria Different-Phenotype (%) [2, 17]: 5% | Population Mitotic Cells (%) [2, 17]: 100% | Population Normal (%) [2, 17]: 86% | Population Pyknosed Nuclei (%) [2, 17]: 1% | Population Tubulin-Different-Phenotype (%) [2, 17]: 70% | Total Cell Count [2, 17]: 87 | Population Apoptotic (%) [2, 18]: 62% | Population Fragmented Nuclei (%) [2, 18]: 31% | Population Healthy Nuclei (%) [2, 18]: 46% | Population Hoechst High Intensity Objects (%) [2, 18]: 17% | Population Membrane Permeable-Phenotype (%) [2, 18]: 26% | Population Mitochondria Different-Phenotype (%) [2, 18]: 51% | Population Mitotic Cells (%) [2, 18]: 37% | Population Normal (%) [2, 18]: 82% | Population Pyknosed Nuclei (%) [2, 18]: 21% | Population Tubulin-Different-Phenotype (%) [2, 18]: 86% | Total Cell Count [2, 18]: 134 | Population Apoptotic (%) [2, 19]: 50% | Population Fragmented Nuclei (%) [2, 19]: 37% | Population Healthy Nuclei (%) [2, 19]: 57% | Population Hoechst High Intensity Objects (%) [2, 19]: 50% | Population Membrane Permeable-Phenotype (%) [2, 19]: 21% | Population Mitochondria Different-Phenotype (%) [2, 19]: 34% | Population Mitotic Cells (%) [2, 19]: 50% | Population Normal (%) [2, 19]: 50% | Population Pyknosed Nuclei (%) [2, 19]: 5% | Population Tubulin-Different-Phenotype (%) [2, 19]: 82% | Total Cell Count [2, 19]: 160 | Growth Rate [3, 4]: 0 | Growth Rate ([3]; 6 h, replicate number 1, timepoint 6 hours): 0 | Growth Rate [3, 5]: 0 | Growth Rate [3, 6]: 0 | Growth Rate [3, 7]: 0

From ChEMBL document CHEMBL4689842, “EUbOPEN Chemogenomics Library wave 1” (2021)
